≈ marks a conversion by molar mass, not a printed value. Calls of active or inactive are those of the source.

By MIC is commonly meant the smallest concentration in the dilution series that meets the test's criterion for growth inhibition.

Experiment [1] concerns Candida albicans. Description: Fungistatic activity against Candida albicans ATCC 10231 at 1 to 4 times MIC incubated for 24 hrs by time kill assay. It is filed as functional. A digest of the protocol:
(§1)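 Overnight YPD cultures diluted in RPMI 1640 to an inoculum of 1–4 × 10^5 CFU/mL. […] Final volume 4 mL, 35 °C, 200 rpm, 24 h. Sampled at 0, 3, 6, 9, 12 and 24 h, serially diluted and plated on PDA. Colonies counted after 48 h (24 h for strain A). Detection limit 100 CFU/mL. Duplicate.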

Experiment [2] relates to Candida albicans. Description: Antifungal activity against Candida albicans ATCC 64124 after 48 hrs by broth dilution method. It is filed as functional. In short, it runs like this: (§2)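 CLSI M27-A3 broth microdilution with minor modifications. Overnight YPD culture grown at 35 °C, 200 rpm, adjusted to OD600 0.12, diluted in RPMI 1640 buffered to pH 7.0 with 0.165 M MOPS to a final 1–2 × 10^3 CFU/mL. Test compounds at 0.015–31.3 µg/mL, 48 h at 35 °C, DMSO <1.25%. […] Triplicate.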
For orientation: Dilution methods test growth across graded concentrations, often in twofold steps.

The test system of experiment [3] is Candida albicans. Description: Antifungal activity against itraconazole and fluconazole susceptible Candida albicans ATCC MYA-2876 after 48 hrs by broth dilution method. It is filed as functional.
Experiment [4] relates to Candida albicans. Kind of experiment: Antifungal activity against itraconazole and fluconazole resistant Candida albicans ATCC 90819 after 48 hrs by broth dilution method. It is filed as functional. In short, it runs like this: as §2
For experiment [5], the system named is Candida albicans. Description: Antifungal activity against itraconazole and fluconazole susceptible Candida albicans ATCC MYA-2310 after 48 hrs by broth dilution method. It is filed as functional.
For experiment [6], the system named is Candida albicans. Kind of experiment: Antifungal activity against itraconazole and fluconazole resistant Candida albicans ATCC MYA-1237 after 48 hrs by broth dilution method. The experiment is classed as functional. A digest of the protocol: as §2
Experiment [7] concerns Candida albicans. Kind of experiment: Antifungal activity against itraconazole and fluconazole resistant Candida albicans ATCC MYA-1003 after 48 hrs by broth dilution method. It is filed as functional. In short, it runs like this: as §2
Experiment [8] has as its system Nakaseomyces glabratus. Kind of experiment: Antifungal activity against Candida glabrata ATCC 2001 after 48 hrs by broth dilution method. The experiment is classed as functional, CBS 138.
Experiment [9] concerns Pichia kudriavzevii. Kind of experiment: Antifungal activity against Candida krusei ATCC 6258 after 48 hrs by broth dilution method. It is filed as functional. In short, it runs like this: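 Yeasts tested per CLSI M27-A3 with minor changes. An overnight YPD culture (35 °C, 200 rpm) was adjusted to OD600 0.12 and diluted in MOPS-buffered RPMI 1640 (pH 7.0) to a final 1–2 × 10^3 CFU/mL. Compounds 0.015–31.3 µg/mL, DMSO <1.25%.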

Experiment [10] concerns Candida parapsilosis. Kind of experiment: Antifungal activity against Candida parapsilosis ATCC 22019 after 48 hrs by broth dilution method. The experiment is classed as functional.
The subject of experiment [11] is Aspergillus nidulans. Description: Antifungal activity against Aspergillus nidulans ATCC 38163 after 48 hrs by broth dilution method. The experiment is classed as functional. In short, it runs like this: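 A. nidulans run per CLSI M38-A2. PDA spores were filtered through glass wool and counted by hemocytometer. Test range 0.03–31.3 µg/mL in MOPS-buffered RPMI 1640 (pH 7.0), final 5 × 10^5 CFU/mL.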

Experiment [12] deals with Aspergillus terreus. Kind of experiment: Antifungal activity against Aspergillus terreus ATCC MYA-3633 after 48 hrs by broth dilution method. The experiment is classed as functional. In short, it runs like this:
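Molds tested per CLSI M38-A2. Spores were harvested from sporulating PDA cultures by filtering through glass wool and counted on a hemocytometer. Serial dilutions (0.03–31.3 µg/mL) were made in RPMI 1640 buffered to pH 7.0 with 0.165 M MOPS, final inoculum 5 × 10^5 CFU/mL.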

The test system of experiment [13] is Candida parapsilosis. Kind of experiment: Antifungal activity against Candida parapsilosis ATCC 22019 after 48 hrs in the presence of 10% FBS by broth dilution method. It is filed as functional. As to conditions: Lodderomyces parapsilosis, ATCC 22019, 48 h.
In experiment [14] the test system is Aspergillus nidulans. Description: Antifungal activity against Aspergillus nidulans ATCC 38163 after 48 hrs in the presence of 10% FBS by broth dilution method. It is filed as functional. As to conditions: ATCC 38163, 48 h.
Experiment [15] has as its system Candida albicans. Description: Antibiofilm activity against voriconazole resistant Candida albicans ATCC 64124 sessile cells incubated for 24 hrs by XTT reduction assay. As to conditions: ATCC 64124, 24 h. The experiment is classed as functional. In short, it runs like this: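 Strain B grown overnight in YPD broth at 35 °C, diluted to OD600 0.1 (~10^6 CFU/mL), then grown statically for 24 h at 37 °C to form biofilm. Washed with PBS, then drug in RPMI 1640 at 0.12–62.5 µg/mL for 24 h at 37 °C. Read-out: XTT 0.5 mg/mL with menadione 1 µM, 2 h, A490. SMIC50/SMIC80 are 50%/80% decreases versus drug-free biofilm. Duplicate.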
Background: Formazan colour is commonly taken as a measure of viable cells.

Experiment [16] relates to Candida parapsilosis. Kind of experiment: Fungistatic activity against Candida parapsilosis ATCC 22019 at 1 to 4 times MIC incubated for 24 hrs by time kill assay. The experiment is classed as functional. In short, it runs like this:
as §1

Experiment [17] concerns Candida albicans. Kind of experiment: Inhibition of 14alpha-demethylase in Candida albicans ATCC 10231 assessed as ergosterol levels at 0.12 ug/mL by GC-MS analysis. More on the design: scale not given: the % may be the effect or the level left. A digest of the protocol: (§3)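 Sterols were extracted from treated C. albicans ATCC 10231 (strain A) cells and profiled by GC-MS. Each sterol (lanosterol, ergosterol, eburicol, 14α-methyl ergosta-8,24(28)-diene-3β,6α-diol) is reported as a percentage of the sterol composition. A DMSO-treated culture served as the no-drug comparison.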

For experiment [18], the system named is Candida albicans. Description: Inhibition of 14alpha-demethylase in Candida albicans ATCC 10231 assessed as lanosterol levels at 0.12 ug/mL by GC-MS analysis. On the set-up: scale not given: the % may be the effect or the level left. In short, it runs like this:
as §3

The test system of experiment [19] is Candida albicans. Description: Inhibition of 14alpha-demethylase in Candida albicans ATCC 10231 assessed as eburicol levels at 0.12 ug/mL by GC-MS analysis. More on the design: scale not given: the % may be the effect or the level left. A digest of the protocol:
as §3

Experiment [20] relates to Candida albicans. Description: Inhibition of 14alpha-demethylase in Candida albicans ATCC 10231 assessed as 14alpha-methyl ergosta-8,24(28)-dien-3beta,6alpha-diol levels at 0.12 ug/mL by GC-MS analysis. More on the design: scale not given: the % may be the effect or the level left. In short, it runs like this: as §3
Experiment [21] relates to Nakaseomyces glabratus. Kind of experiment: Fungistatic activity against Candida glabrata ATCC 2001 at 4 times MIC incubated for 24 hrs by time kill assay. It is filed as functional. To be noted: CBS 138. A digest of the protocol: as §1
Experiment [22] deals with Candida albicans. Kind of experiment: Inhibition of 14alpha-demethylase in Candida albicans ATCC 10231 assessed as total sterol levels at 0.12 ug/mL by GC-MS analysis. More on the design: scale not given: the % may be the effect or the level left.
Experiment [23] relates to Candida albicans. Kind of experiment: Antifungal activity against Candida albicans ATCC 10231 at […] ug/mL incubated for 1 hr by propidium iodide staining-based fluorescence microscopic method. It is filed as functional.

For `C[C@@H](c1ncncc1F)[C@](O)(Cn1cncn1)c1ccc(F)cc1F` [VORICONAZOLE], the outcome in experiment [1], in experiment [16] and in experiment [21] was Active. The “MIC=<50” value in experiment [2] came to 11.2 µM (≈ 3.91 µg/mL); in experiment [3] it was 5.6 µM (≈ 1.96 µg/mL); in experiment [4], 5.6 µM (≈ 1.96 µg/mL); in experiment [5], 2.8 µM (≈ 0.978 µg/mL); in experiment [6] it was 22.3 µM (≈ 7.79 µg/mL); in [7], 5.6 µM (≈ 1.96 µg/mL). The “MIC=<50” value in experiment [8] is 0.17 µM (≈ 0.0594 µg/mL); in [9], 0.34 µM (≈ 0.119 µg/mL); in experiment [10], less than 0.06 µM; in experiment [11], 0.34 µM (≈ 0.119 µg/mL); in [12], 0.34 µM (≈ 0.119 µg/mL). Moreover, the figures for the MIC in experiment [13] and in [14] were 0.015 µg/mL and 0.12 µg/mL, respectively. Further, the MIC50 in experiment [15] amounted to 62.5 µg/mL (≈ 179 µM). Moreover, the MIC80 in [15] turned out to be 62.5 µg/mL (≈ 179 µM). Besides, the Activity in experiment [17] was 64.9%; in experiment [18], 18.5%; in experiment [19], 2.14%; in [20], 10.1%; in [22], 1.56 to 2.79%.
Take `CCCCCCCCCCCCCCOC[C@H]1O[C@H](O[C@@H]2[C@@H](O)[C@H](O[C@H]3O[C@H](CN)[C@@H](O)[C@H](O)[C@H]3N)[C@@H](N)C[C@H]2N)[C@H](O)[C@@H](N)[C@@H]1O`: the result in [23] was Active.

Source of the values: ChEMBL document CHEMBL4024783, “Alkylated Piperazines and Piperazine-Azole Hybrids as Antifungal Agents” (J Med Chem, 2018).
